Test results taken from ChEMBL document CHEMBL1147131, “Investigation of the lactam side chain length necessary for optimal indenoisoquinoline topoisomerase I inhibition and cytotoxicity in human cancer cell cultures” (J Med Chem, 2007).
Each block holds one compound with its values, some of them ahead of it. Activity calls are given as the source filed them. The rule behind the calls is not given here.

Tests used:
[1] = test system: SF-268; assay: Cytotoxicity against human SF268 cells; assay type: functional
[2] = Cytotoxicity against human HOP62 cells; assay type: cell-based; conditions: HOP-62 cells
[3] = Cytotoxicity against human HCT116 cells; assay type: cell-based; conditions: HCT-116 cells
[4] = Cytotoxicity against human UACC62 cells; assay type: cell-based; conditions: UACC-62 cells
[5] = Cytotoxicity against human OVCAR-3 cells; assay type: cell-based
[6] = Cytotoxicity against human SN12C cells; assay type: cell-based
[7] = Cytotoxicity against human DU145 cells; assay type: cell-based; conditions: DU-145 cells
[8] = Cytotoxicity against human […] cells; assay type: cell-based
[9] = target: T1, DNA topoisomerase 1 (Homo sapiens) (UniProt P11387); assay: Inhibition of human recombinant topoisomerase 1-mediated DNA cleavage after 30 mins
T1 sequence (whole entry): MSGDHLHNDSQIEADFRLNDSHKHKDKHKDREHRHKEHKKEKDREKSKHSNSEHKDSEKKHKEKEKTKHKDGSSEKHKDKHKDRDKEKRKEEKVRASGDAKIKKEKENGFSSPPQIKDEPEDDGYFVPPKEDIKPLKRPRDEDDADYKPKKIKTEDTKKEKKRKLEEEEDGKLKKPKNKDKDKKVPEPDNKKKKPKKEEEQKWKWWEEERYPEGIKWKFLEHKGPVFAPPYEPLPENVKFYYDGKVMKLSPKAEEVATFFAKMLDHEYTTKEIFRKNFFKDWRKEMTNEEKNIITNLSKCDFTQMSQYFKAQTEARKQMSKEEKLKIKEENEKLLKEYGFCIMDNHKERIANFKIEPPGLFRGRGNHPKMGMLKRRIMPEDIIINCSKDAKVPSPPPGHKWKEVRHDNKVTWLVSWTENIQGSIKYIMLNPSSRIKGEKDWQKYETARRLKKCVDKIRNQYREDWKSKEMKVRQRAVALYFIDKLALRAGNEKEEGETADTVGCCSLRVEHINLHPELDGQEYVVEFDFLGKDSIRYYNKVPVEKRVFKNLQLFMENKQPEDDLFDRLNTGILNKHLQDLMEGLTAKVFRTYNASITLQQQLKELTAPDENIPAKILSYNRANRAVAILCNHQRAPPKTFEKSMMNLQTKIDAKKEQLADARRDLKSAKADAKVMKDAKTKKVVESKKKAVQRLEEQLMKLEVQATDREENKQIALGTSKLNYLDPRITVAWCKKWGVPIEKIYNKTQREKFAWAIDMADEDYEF
Method in brief: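 Human recombinant Top1 purified from baculovirus. Substrate: 161 bp PvuII/HindIII fragment of pBluescript SK(−), 3′-end labeled at the HindIII site by Klenow fill-in with [α-32P]-dGTP. About 50,000 dpm per reaction, incubated with Top1 plus drug for 30 min at 22 °C. Stopped with SDS (0.5% final). Run on denaturing 16% polyacrylamide/7 M urea gels and phosphorimaged. Cleavage scored semi-quantitatively (+ scale) against the parent indenoisoquinoline.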

Activity [9]: inactive
Structure (SMILES): CC(C)(C)OC(=O)NCCCCCCCCCCn1c2c(c3ccccc3c1=O)C(=O)c1ccccc1-2
GI50 [1]: 42.7 µM
GI50 [2]: 28.8 µM
GI50 [3]: 60.3 µM
GI50 [4]: 43.6 µM
GI50 [5]: > 100 µM
GI50 [6]: > 100 µM
GI50 [7]: 97.7 µM
GI50 [8]: > 100 µM

Activity [9]: inactive
Structure (SMILES): Nn1c2c(c3ccccc3c1=O)C(=O)c1ccccc1-2
GI50 [1]: 28.2 µM
GI50 [2]: 24.5 µM
GI50 [3]: > 50.1 µM
GI50 [4]: > 50.1 µM
GI50 [5]: > 50.1 µM
GI50 [6]: > 50.1 µM
GI50 [7]: > 50.1 µM
GI50 [8]: > 50.1 µM

Activity [9]: inactive
Structure (SMILES): NCCCCCCCCCn1c2c(c3ccccc3c1=O)C(=O)c1ccccc1-2
GI50 [1]: 9.77 µM
GI50 [2]: 6.76 µM
GI50 [3]: 6.46 µM
GI50 [4]: 9.33 µM
GI50 [5]: 9.55 µM
GI50 [6]: 8.51 µM
GI50 [7]: 6.03 µM
GI50 [8]: 9.55 µM

Activity [9]: inactive
Structure (SMILES): O=C1c2ccccc2-c2c1c1ccccc1c(=O)n2Cc1ccccn1
GI50 [1]: 12.3 µM
GI50 [2]: 11.2 µM
GI50 [4]: 10.7 µM
GI50 [5]: 13.8 µM
GI50 [6]: 28.2 µM
GI50 [7]: 13.5 µM
GI50 [8]: 3.09 µM

Activity [9]: inactive
Structure (SMILES): NCCCCCCCCCCn1c2c(c3ccccc3c1=O)C(=O)c1ccccc1-2
GI50 [1]: 1.82 µM
GI50 [2]: 4.79 µM
GI50 [3]: 2.75 µM
GI50 [4]: 13.8 µM
GI50 [5]: 10.7 µM
GI50 [6]: 3.31 µM
GI50 [7]: 3.47 µM
GI50 [8]: 11.7 µM

Activity [9]: inactive
Structure (SMILES): O=C1c2ccccc2-c2c1c1ccccc1c(=O)n2CCc1cccnc1
GI50 [1]: 27.5 µM
GI50 [2]: 28.8 µM
GI50 [4]: 89.1 µM
GI50 [5]: > 100 µM
GI50 [6]: > 100 µM
GI50 [7]: 81.3 µM
GI50 [8]: 4.57 µM

Structure (SMILES): CC(C)(C)OC(=O)NCCCCCCCCCCCCn1c2c(c3ccccc3c1=O)C(=O)c1ccccc1-2
GI50 [1]: 20.4 µM
GI50 [2]: 32.4 µM
GI50 [3]: > 100 µM
GI50 [4]: 27.5 µM
GI50 [5]: > 100 µM
GI50 [6]: > 100 µM
GI50 [7]: 91.2 µM
GI50 [8]: > 100 µM

Structure (SMILES): CC[C@@]1(O)C(=O)OCc2c1cc1n(c2=O)Cc2cc3ccccc3nc2-1 [CAMPTOTHECIN]
GI50 [1]: 0.01 µM
GI50 [8]: 0.04 µM

Structure (SMILES): O=C1c2ccccc2-c2c1c1ccccc1c(=O)n2Cc1cccnc1
GI50 [1]: 6.76 µM
GI50 [2]: 7.59 µM
GI50 [4]: 8.71 µM
GI50 [5]: 13.8 µM
GI50 [6]: 13.8 µM
GI50 [7]: 13.8 µM
GI50 [8]: 42.7 µM

Activity [9]: inactive
Structure (SMILES): O=C1c2ccccc2-c2c1c1ccccc1c(=O)n2CCc1ccccn1
GI50 [1]: 17.4 µM
GI50 [2]: 21.4 µM
GI50 [4]: 27.5 µM
GI50 [5]: > 100 µM
GI50 [6]: 77.6 µM
GI50 [7]: 74.1 µM
GI50 [8]: 5.13 µM

Structure (SMILES): NCCCCCCn1c2c(c3ccccc3c1=O)C(=O)c1ccccc1-2
GI50 [1]: 1.23 µM
GI50 [2]: 1.29 µM
GI50 [3]: 0.912 µM
GI50 [4]: 1.62 µM
GI50 [5]: 2 µM
GI50 [6]: 1.32 µM
GI50 [7]: 0.603 µM
GI50 [8]: 2.04 µM

Structure (SMILES): CC(C)(C)OC(=O)NCCCCCCCCCCCn1c2c(c3ccccc3c1=O)C(=O)c1ccccc1-2
GI50 [1]: 29.5 µM
GI50 [2]: 20.9 µM
GI50 [3]: 35.5 µM
GI50 [4]: 24 µM
GI50 [5]: 70.8 µM
GI50 [6]: > 100 µM
GI50 [7]: 91.2 µM
GI50 [8]: > 100 µM

Structure (SMILES): COc1cc2c3c(n(CCCNCCNCCN)c(=O)c2cc1OC)-c1cc2c(cc1C3=O)OCO2
GI50 [2]: 2.8 µM
GI50 [3]: 0.9 µM
GI50 [4]: 2.6 µM
GI50 [5]: 1.7 µM
GI50 [6]: 2.5 µM
GI50 [7]: 1.2 µM
GI50 [8]: 2.7 µM

Activity [9]: inactive
Structure (SMILES): CC(C)(C)OC(=O)NCCCCCCCn1c2c(c3ccccc3c1=O)C(=O)c1ccccc1-2
GI50 [1]: 20.9 µM
GI50 [3]: 17.4 µM
GI50 [4]: 20 µM
GI50 [5]: 33.9 µM
GI50 [6]: 74.1 µM
GI50 [7]: 31.6 µM
GI50 [8]: 81.3 µM

Structure (SMILES): COc1cc2c3c(n(CCCNCCNCCCN)c(=O)c2cc1OC)-c1cc2c(cc1C3=O)OCO2
GI50 [2]: 2.9 µM
GI50 [3]: 1.3 µM
GI50 [4]: 1.9 µM
GI50 [5]: 8.1 µM
GI50 [6]: 1.7 µM
GI50 [7]: 4.6 µM
GI50 [8]: 3.4 µM

Structure (SMILES): NCCCCn1c2c(c3ccccc3c1=O)C(=O)c1ccccc1-2
GI50 [1]: 0.1 µM
GI50 [2]: 0.08 µM
GI50 [3]: 0.1 µM
GI50 [4]: 0.05 µM
GI50 [5]: 0.52 µM
GI50 [6]: 0.04 µM
GI50 [7]: 0.01 µM
GI50 [8]: 0.84 µM

Structure (SMILES): COc1cc2c3c(n(CCCNCCCNCCN)c(=O)c2cc1OC)-c1cc2c(cc1C3=O)OCO2
GI50 [3]: 23 µM
GI50 [4]: 37 µM
GI50 [5]: 20 µM
GI50 [6]: 20 µM
GI50 [7]: 52 µM
GI50 [8]: 38 µM

Activity [9]: inactive
Structure (SMILES): NCCCCCn1c2c(c3ccccc3c1=O)C(=O)c1ccccc1-2
GI50 [1]: 0.871 µM
GI50 [2]: 0.288 µM
GI50 [3]: 0.2 µM
GI50 [4]: 1.35 µM
GI50 [5]: 0.708 µM
GI50 [6]: 0.398 µM
GI50 [7]: 0.347 µM
GI50 [8]: 1.35 µM

Activity [9]: inactive
Structure (SMILES): NCCCCCCCn1c2c(c3ccccc3c1=O)C(=O)c1ccccc1-2
GI50 [1]: 1.78 µM
GI50 [2]: 1.2 µM
GI50 [3]: 1.26 µM
GI50 [4]: 2 µM
GI50 [5]: 1.7 µM
GI50 [6]: 1.66 µM
GI50 [7]: 0.832 µM
GI50 [8]: 2.24 µM

Structure (SMILES): COc1cc2c3c(n(C)c(=O)c2cc1OC)-c1cc2c(cc1C3=O)OCO2
GI50 [8]: 96 µM

Structure (SMILES): NCCCn1c2c(c3ccccc3c1=O)C(=O)c1ccccc1-2
GI50 [1]: 0.25 µM
GI50 [2]: 0.2 µM
GI50 [3]: 0.18 µM
GI50 [4]: 0.26 µM
GI50 [5]: 1.38 µM
GI50 [6]: 0.16 µM
GI50 [7]: 0.22 µM
GI50 [8]: 0.78 µM

Structure (SMILES): NCCCCCCCCCCCn1c2c(c3ccccc3c1=O)C(=O)c1ccccc1-2
GI50 [1]: 2.04 µM
GI50 [2]: 2.19 µM
GI50 [3]: 1.91 µM
GI50 [4]: 1.7 µM
GI50 [5]: 2.09 µM
GI50 [6]: 2 µM
GI50 [7]: 4.57 µM
GI50 [8]: 11 µM

Activity [9]: inactive
Structure (SMILES): CC(C)(C)OC(=O)NCCCCCCCCn1c2c(c3ccccc3c1=O)C(=O)c1ccccc1-2
GI50 [1]: 8.71 µM
GI50 [2]: 10.7 µM
GI50 [3]: 25.7 µM
GI50 [4]: 15.5 µM
GI50 [6]: > 50.1 µM
GI50 [7]: > 50.1 µM
GI50 [8]: > 50.1 µM

Structure (SMILES): COc1cc2c3c(n(CCCNCCCNCCCN)c(=O)c2cc1OC)-c1cc2c(cc1C3=O)OCO2
GI50 [3]: 43 µM
GI50 [4]: 44 µM
GI50 [5]: 0.88 µM
GI50 [6]: 33 µM
GI50 [7]: > 100 µM
GI50 [8]: 68 µM

Structure (SMILES): NCCCCCCCCn1c2c(c3ccccc3c1=O)C(=O)c1ccccc1-2
GI50 [1]: 2.82 µM
GI50 [2]: 2.14 µM
GI50 [3]: 1.66 µM
GI50 [4]: 3.8 µM
GI50 [5]: 3.47 µM
GI50 [6]: 3.47 µM
GI50 [7]: 3.39 µM
GI50 [8]: 5.62 µM

Structure (SMILES): NCCCCCCCCCCCCn1c2c(c3ccccc3c1=O)C(=O)c1ccccc1-2
GI50 [1]: 18.2 µM
GI50 [2]: 17 µM
GI50 [4]: 14.8 µM
GI50 [5]: 17.8 µM
GI50 [6]: 13.5 µM
GI50 [7]: 19.1 µM
GI50 [8]: 19.5 µM

Structure (SMILES): CC(C)(C)OC(=O)NCCCCCCCCCn1c2c(c3ccccc3c1=O)C(=O)c1ccccc1-2
GI50 [1]: 17.8 µM
GI50 [2]: 24.5 µM
GI50 [4]: 17.4 µM
GI50 [5]: 28.8 µM
GI50 [6]: 77.6 µM
GI50 [7]: > 100 µM
GI50 [8]: > 100 µM

Structure (SMILES): NCCn1c2c(c3ccccc3c1=O)C(=O)c1ccccc1-2
GI50 [1]: 0.21 µM
GI50 [2]: 0.62 µM
GI50 [3]: 0.27 µM
GI50 [4]: 0.92 µM
GI50 [5]: 0.71 µM
GI50 [6]: 0.49 µM
GI50 [7]: 0.76 µM
GI50 [8]: 0.92 µM
